Experimental findings from publication PMC5643981 (Chemical Science, 2017) are described below.

Marks after values point to notes of the source that are not given here.

Experiment [1] has as its system Pseudomonas aeruginosa strain PAO1 biofilm. In words: Dispersal of preformed biofilm. It counts as cell-based. In a few lines: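 Biofilm formed 24 h at 37 °C, static, in 0.25% (w/v) nutrient broth no. 2 from washed overnight PAO1 (OD600 1) without compound. Wells washed twice with water, then given sterile-filtered test compound plus polymyxin B in the same broth for another 24 h at 37 °C, static. After two washes, stained with 0.5 mM WST-8 + 20 μM phenazine ethosulfate (2.5–3 h, 37 °C); supernatant A450 read.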

The test system is the same in experiment [2]. Put plainly: Biofilm inhibition. It counts as cell-based. The gist of the method:
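PAO1 grown overnight in LB at 37 °C with 180 rpm shaking, washed in 0.25% (w/v) nutrient broth no. 2 and set to OD600 1. 20 μL goes into 180 μL of the same medium with sterile-filtered test compound and polymyxin B. Incubated humid, static, 24–25 h at 37 °C, washed twice with water. Viability read by 0.5 mM WST-8 + 20 μM phenazine ethosulfate (2.5–3 h, 37 °C), supernatant A450.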

As for Polymyxin B [Pmx], the “Dispersal, Pmx with 29b” value in experiment [1] (Measured with 8 μg mL^–1 of 29b in the presence of 1.5 μg mL^–1 of Pmx) stood at 100% ^i. In addition, the “Dispersal, Pmx with 36b” value in experiment [1] (Measured with 8 μg mL^–1 of 36b in the presence of 1.5 μg mL^–1 of Pmx) amounted to 100% ^i. The “MBIC of Pmx +0.5 μg mL^–1 36b” value in experiment [2] (Pmx in the presence of 0.5 μg mL^–1 36b) amounted to 1.5 μg mL^–1. Moreover, in experiment [2] (Pmx in the presence of 1 μg mL^–1 29b), the “MBIC of Pmx +1 μg mL^–1 29b” value is given as 1.5 μg mL^–1.
